Source: ChEMBL document CHEMBL4152279, “Synthesis, cytotoxic evaluation and target identification of thieno[2,3-d]pyrimidine derivatives with a dithiocarbamate side chain at C2 position” (Eur J Med Chem, 2018)
The source made the active and inactive calls. The calls are words filed in the database; no cut-off is given here.

Tests used:
[1] = target: T1, RNA-binding protein EWS (Homo sapiens) (UniProt Q01844); assay: Binding affinity to RNA-binding protein EWS isoform 6 in human A549 cells at 0.15 mM after 4 hrs by HPLC-MS based pull down assay relative to control; format: cell-based
T1 sequence (whole entry): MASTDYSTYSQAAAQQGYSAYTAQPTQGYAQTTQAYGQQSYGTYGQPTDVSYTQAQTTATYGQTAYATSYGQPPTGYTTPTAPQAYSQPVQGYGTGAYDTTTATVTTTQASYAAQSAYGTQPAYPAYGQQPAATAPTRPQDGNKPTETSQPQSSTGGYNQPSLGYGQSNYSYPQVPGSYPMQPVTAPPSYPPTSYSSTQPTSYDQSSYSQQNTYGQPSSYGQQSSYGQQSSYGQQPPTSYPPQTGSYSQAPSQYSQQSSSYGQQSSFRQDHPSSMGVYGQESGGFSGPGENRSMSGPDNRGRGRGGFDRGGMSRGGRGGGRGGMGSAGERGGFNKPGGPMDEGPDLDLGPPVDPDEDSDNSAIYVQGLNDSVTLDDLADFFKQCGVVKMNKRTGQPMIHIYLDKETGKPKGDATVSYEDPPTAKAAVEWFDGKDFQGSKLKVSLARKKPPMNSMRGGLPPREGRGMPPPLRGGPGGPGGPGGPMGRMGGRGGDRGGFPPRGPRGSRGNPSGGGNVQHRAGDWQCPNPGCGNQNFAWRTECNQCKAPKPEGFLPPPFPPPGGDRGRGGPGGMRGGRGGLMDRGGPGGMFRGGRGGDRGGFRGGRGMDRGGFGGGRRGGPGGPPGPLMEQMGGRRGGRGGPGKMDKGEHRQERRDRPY
How it was run: (§1)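 A549 lysate in NETN buffer (pH 8.0, 0.5% NP-40) incubated with biotinylated probe (0.15 mM final) 4 h at 4 °C, with biotin or control probe as comparators. Streptavidin Dynabeads 1 h at 4 °C, six NETN washes, proteins eluted by boiling in SDS buffer. After trypsin digestion, identification by LC-MS/MS on Q Exactive HF.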

[2] = target: Tubulin beta-4B chain (Homo sapiens) (UniProt P68371); assay: Binding affinity to tubulin beta-4B in human A549 cells at 0.15 mM after 4 hrs by HPLC-MS based pull down assay relative to control; format: cell-based; how it was run: as §1
[3] = target: T2, ATP-dependent RNA helicase DDX1 (Homo sapiens) (UniProt Q92499); assay: Binding affinity to DDX1 in human A549 cells at 0.15 mM after 4 hrs by HPLC-MS based pull down assay relative to control; format: cell-based; how it was run: as §1
T2 sequence (whole entry): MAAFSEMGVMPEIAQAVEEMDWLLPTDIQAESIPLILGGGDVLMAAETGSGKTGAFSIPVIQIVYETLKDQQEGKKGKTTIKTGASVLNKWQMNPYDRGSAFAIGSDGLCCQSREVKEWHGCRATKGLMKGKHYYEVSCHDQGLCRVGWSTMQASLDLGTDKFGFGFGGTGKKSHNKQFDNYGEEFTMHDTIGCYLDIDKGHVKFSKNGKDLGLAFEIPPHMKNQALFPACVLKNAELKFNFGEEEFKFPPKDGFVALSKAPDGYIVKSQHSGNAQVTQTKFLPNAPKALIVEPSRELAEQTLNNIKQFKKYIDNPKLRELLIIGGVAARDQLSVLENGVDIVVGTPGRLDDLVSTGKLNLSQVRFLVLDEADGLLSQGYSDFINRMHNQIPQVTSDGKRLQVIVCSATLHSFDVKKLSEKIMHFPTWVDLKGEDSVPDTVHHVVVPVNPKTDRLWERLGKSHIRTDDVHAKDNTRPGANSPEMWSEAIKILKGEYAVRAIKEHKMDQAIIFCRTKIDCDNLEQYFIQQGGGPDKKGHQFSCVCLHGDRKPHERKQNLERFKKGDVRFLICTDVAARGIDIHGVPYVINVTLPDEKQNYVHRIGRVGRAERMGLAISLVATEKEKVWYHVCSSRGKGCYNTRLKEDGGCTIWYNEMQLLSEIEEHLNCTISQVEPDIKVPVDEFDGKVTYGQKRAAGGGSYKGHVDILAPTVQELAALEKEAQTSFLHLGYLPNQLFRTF

[4] = target: Ubiquitin carboxyl-terminal hydrolase 10 (Homo sapiens) (UniProt Q14694); assay: Binding affinity to ubiquitin carboxyl-terminal hydrolase 10 isoform-2 in human A549 cells at 0.15 mM after 4 hrs by HPLC-MS based pull down assay relative to control; format: cell-based; how it was run: as §1
Sus scrofa [5] = species on record: Sus scrofa; assay: Binding affinity to porcine tubulin after overnight incubation by streptavidin pull down assay
How it was run: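 Purified porcine neuronal tubulin incubated with biotin, biotinylated probe or control probe in NETN buffer at 4 °C. Streptavidin Dynabeads 1 h at 4 °C, six washes, then SDS-PAGE and α-tubulin immunoblot.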

Sus scrofa [6] = species on record: Sus scrofa; assay: Inhibition of colchicine binding to porcine tubulin treated 2 hrs post colchicine treatment by pull down assay
How it was run: (§2)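 Porcine neuronal tubulin was preincubated with excess taxol, colchicine, vinblastine or nocodazole for 2 h at 4 °C. Biotinylated probe was then added in NETN buffer, followed by streptavidin Dynabead pull-down for 1 h at 4 °C and six washes. Bound α-tubulin was detected by SDS–PAGE and immunoblot. Three independent experiments.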

Sus scrofa [7] = species on record: Sus scrofa; assay: Inhibition of taxol binding to porcine tubulin treated 2 hrs post colchicine treatment by pull down assay; how it was run: as §2
Sus scrofa [8] = species on record: Sus scrofa; assay: Inhibition of colchicine binding to porcine tubulin preincubated with tubulin followed by colchicine treatment measured after 2 hrs by immunoblot analysis
Sus scrofa [9] = species on record: Sus scrofa; assay: Inhibition of taxol binding to porcine tubulin preincubated with tubulin followed by taxol treatment measured after 2 hrs by immunoblot analysis

Chain of Ubiquitin carboxyl-terminal hydrolase 10 (Homo sapiens) (Q14694 whole entry, canonical isoform): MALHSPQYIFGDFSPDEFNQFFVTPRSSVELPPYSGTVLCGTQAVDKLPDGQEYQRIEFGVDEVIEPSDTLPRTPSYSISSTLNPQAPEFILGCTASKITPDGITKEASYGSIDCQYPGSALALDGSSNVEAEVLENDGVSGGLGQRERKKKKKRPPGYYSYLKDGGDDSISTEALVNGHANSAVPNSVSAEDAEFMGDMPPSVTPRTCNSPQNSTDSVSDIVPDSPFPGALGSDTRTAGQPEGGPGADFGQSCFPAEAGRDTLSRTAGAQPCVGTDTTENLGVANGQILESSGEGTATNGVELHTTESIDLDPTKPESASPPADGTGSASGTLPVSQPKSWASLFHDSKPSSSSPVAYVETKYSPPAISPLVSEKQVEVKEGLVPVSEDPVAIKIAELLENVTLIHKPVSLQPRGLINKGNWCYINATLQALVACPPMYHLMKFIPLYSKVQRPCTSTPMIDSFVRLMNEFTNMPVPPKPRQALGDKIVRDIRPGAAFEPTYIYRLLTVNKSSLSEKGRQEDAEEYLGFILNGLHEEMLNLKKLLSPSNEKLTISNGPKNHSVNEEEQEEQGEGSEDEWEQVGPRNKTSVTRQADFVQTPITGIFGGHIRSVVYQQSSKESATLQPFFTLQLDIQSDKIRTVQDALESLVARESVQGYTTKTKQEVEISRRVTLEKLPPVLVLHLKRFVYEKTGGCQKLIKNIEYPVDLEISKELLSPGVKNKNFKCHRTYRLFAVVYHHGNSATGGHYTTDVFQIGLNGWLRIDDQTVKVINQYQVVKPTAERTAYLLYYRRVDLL
Chain of Tubulin beta-4B chain (Homo sapiens) (P68371 whole entry): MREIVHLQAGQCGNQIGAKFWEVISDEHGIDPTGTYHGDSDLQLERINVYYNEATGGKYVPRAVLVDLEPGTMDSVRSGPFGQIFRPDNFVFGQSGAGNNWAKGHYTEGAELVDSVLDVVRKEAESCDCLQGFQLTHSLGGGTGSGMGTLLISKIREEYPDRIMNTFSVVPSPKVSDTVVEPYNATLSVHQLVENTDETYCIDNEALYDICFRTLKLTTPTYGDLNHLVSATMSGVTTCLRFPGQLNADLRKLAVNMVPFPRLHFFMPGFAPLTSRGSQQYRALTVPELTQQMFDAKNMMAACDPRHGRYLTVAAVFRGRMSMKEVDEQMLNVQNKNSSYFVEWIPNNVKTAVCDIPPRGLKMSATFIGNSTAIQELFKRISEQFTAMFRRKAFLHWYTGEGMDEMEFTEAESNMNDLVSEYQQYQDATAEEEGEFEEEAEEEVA

Question: For `Cc1cc2c(=O)[nH]c(CSC(=S)N(CCCNC(=O)CCCC[C@@H]3SC[C@@H]4NC(=O)N[C@@H]43)Cc3ccc(C#N)cc3)nc2s1`, which Activity [1] is on record?
Answer: The Activity was 40.5%.

Question: What about the Activity [2] of the same molecule?
Answer: Its Activity is 34.2%.

Question: What about the Activity [3] of the same molecule?
Answer: Its Activity is 38.8%.

Question: And the Activity [4]?
Answer: Its Activity is 42.8%.

Question: And the Activity (Sus scrofa [5])?
Answer: The Activity was “Active”.

Question: And the inhibition (Sus scrofa [6])?
Answer: Its inhibition is “Active”.

Question: What about the inhibition (Sus scrofa [7]) of the same molecule?
Answer: Its inhibition is “inactive”.

Question: And the inhibition (Sus scrofa [8])?
Answer: Its inhibition is “Active”.

Question: What about the inhibition (Sus scrofa [9]) of the same molecule?
Answer: The inhibition was “inactive”.
